Measurements reported in ChEMBL document CHEMBL4765234 (J Med Chem, 2016).

How the values were obtained:
RXR alpha/PPAR gamma = biological target: T1, RXR alpha/PPAR gamma (Homo sapiens, UniProt P19793+P37231); assay: Agonist activity at human CMV-fused […]/RXRalpha (unknown origin) expressed in African green monkey CV1 cells transfected with luciferase plasmid measured after 24 hrs by luciferase reporter gene assay; assay type: cell-based, CV-1
T1 sequence (P37231 whole entry): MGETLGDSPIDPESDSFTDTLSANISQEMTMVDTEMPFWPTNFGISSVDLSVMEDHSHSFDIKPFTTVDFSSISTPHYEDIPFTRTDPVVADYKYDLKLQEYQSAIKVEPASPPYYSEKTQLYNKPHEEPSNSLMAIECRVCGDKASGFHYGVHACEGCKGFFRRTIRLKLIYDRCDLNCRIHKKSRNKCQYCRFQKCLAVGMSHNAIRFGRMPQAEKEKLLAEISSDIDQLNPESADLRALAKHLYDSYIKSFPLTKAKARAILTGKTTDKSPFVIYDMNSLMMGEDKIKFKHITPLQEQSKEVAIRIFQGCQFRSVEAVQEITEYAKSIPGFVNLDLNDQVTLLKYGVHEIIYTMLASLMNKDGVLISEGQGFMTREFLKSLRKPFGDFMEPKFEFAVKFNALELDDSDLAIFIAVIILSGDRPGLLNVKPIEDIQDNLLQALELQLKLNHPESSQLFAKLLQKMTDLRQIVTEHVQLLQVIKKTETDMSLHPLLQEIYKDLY
T1 sequence (P19793 whole entry): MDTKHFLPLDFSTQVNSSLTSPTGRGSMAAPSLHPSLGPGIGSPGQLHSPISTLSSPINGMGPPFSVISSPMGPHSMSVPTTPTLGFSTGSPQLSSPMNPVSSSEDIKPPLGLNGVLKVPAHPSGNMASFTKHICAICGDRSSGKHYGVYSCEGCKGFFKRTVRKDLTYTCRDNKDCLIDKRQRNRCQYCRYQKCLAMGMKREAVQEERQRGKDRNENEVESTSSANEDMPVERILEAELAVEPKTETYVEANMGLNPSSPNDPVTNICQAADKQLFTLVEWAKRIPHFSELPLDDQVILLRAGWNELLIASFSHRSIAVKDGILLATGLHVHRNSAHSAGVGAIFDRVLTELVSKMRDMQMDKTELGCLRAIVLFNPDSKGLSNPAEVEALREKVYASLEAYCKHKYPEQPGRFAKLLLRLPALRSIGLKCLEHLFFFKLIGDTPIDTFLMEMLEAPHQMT
Outline: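 CV1 cells were transfected, in DMEM with 5% charcoal-stripped FBS, with CMV-driven full PPARγ and RXRα plus a 2×PPRE TK-promoter luciferase reporter. After overnight growth, cells were replated at 15000/well for 4 h, then treated with 0.17 nM–10 μM in half-log dilutions for 24 h. Lysate luminescence was expressed as % of the maximum from 10 μM reference PPARγ agonist and fit to a 4-parameter logistic.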

[1] = biological target: Free fatty acid receptor 1 (Homo sapiens, UniProt O14842); assay: Displacement of [3H]-(S)-2-(6-((2',6'-dimethyl-4'-(3-(methylsulfonyl)propoxy)biphenyl-3-yl)methoxy)-2,3-dihydrobenzofuran-3-yl)acetic acid from human recombinant full-length GPR40 expressed in human HEK293 cell membrane assessed as Koff rate measured after 2 hrs by radioligand competitive assay; assay type: cell membranes; settings: filed as agonist
Free fatty acid receptor 1, sequence (O14842 whole entry): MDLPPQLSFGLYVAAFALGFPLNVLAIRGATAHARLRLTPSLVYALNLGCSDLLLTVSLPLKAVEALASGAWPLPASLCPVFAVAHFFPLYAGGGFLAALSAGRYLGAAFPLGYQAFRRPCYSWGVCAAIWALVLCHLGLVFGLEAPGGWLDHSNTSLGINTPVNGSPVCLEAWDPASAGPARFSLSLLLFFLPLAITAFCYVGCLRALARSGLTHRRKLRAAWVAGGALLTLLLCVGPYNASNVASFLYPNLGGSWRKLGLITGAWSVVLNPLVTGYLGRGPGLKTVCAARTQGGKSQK

[2] = Clearance in mouse hepatocytes by LC-MS/MS analysis; assay type: ADME, cell-based, Hepatocyte
[3] = Drug metabolism in mouse hepatocytes assessed as glucuronidation by LC-MS/MS analysis; assay type: ADME, cell-based, Hepatocyte
[4] = biological target: Voltage-gated inwardly rectifying potassium channel KCNH2 (Homo sapiens, UniProt Q12809); assay: Inhibition of human ERG at 10 to 100 uM; settings: dose 10-100 µM
Voltage-gated inwardly rectifying potassium channel KCNH2, sequence (Q12809 whole entry): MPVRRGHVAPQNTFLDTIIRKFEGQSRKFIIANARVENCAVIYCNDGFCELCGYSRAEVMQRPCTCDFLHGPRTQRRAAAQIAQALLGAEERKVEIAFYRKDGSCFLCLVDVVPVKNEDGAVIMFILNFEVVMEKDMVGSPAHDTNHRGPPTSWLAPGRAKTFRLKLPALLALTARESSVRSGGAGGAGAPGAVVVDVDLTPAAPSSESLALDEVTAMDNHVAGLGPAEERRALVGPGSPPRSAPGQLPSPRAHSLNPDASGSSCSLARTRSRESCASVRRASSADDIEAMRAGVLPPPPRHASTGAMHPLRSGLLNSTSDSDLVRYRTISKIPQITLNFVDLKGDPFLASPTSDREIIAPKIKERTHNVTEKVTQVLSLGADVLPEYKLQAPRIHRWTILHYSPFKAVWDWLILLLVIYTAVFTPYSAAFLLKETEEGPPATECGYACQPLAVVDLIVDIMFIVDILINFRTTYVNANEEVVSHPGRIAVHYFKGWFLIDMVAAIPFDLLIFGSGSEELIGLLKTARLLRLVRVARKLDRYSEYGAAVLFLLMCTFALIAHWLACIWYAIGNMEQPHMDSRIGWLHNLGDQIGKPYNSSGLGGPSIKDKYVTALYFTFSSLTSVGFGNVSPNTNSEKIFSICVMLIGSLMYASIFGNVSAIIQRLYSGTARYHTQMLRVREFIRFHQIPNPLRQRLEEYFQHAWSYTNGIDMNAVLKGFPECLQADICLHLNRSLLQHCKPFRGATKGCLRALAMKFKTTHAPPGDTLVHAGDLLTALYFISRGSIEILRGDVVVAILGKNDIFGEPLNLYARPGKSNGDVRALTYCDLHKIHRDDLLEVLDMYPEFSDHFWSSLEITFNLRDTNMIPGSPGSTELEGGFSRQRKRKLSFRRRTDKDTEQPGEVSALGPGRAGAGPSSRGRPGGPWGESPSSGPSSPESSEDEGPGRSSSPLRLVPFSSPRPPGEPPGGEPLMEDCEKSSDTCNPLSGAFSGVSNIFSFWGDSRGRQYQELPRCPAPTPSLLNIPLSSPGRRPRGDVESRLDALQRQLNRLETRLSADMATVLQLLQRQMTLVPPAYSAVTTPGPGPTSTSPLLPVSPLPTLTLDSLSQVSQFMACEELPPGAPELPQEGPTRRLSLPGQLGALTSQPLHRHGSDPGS

[5] = Elimination half-life in rat plasma at 3 mg/kg, po or 1 mg/kg, iv by LC/MS/MS analysis; assay type: ADME, organism-based; settings: read-out: beta t1/2 (converted)
Outline: (§1)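 Dosed to mice, rats or beagle dogs. Blood collected at selected time points with EDTA anticoagulant, processed to plasma and analysed by LC/MS/MS. Parameters obtained by noncompartmental analysis.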

[6] = Clearance in dog plasma at 3 mg/kg, po or 1 mg/kg, iv by LC/MS/MS analysis; assay type: ADME, organism-based, Canis lupus familiaris
Outline: (§2)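 Mice, rats and beagle dogs were dosed. Blood was collected into EDTA at set time points and processed to plasma for LC/MS/MS bioanalysis. Parameters were derived by noncompartmental analysis.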

[7] = Drug metabolism in dog feces assessed as metabolite formation by LC-MS/MS analysis; assay type: ADME, tissue-based, Canis lupus familiaris
[8] = Clearance in rat plasma at 3 mg/kg, po or 1 mg/kg, iv by LC/MS/MS analysis; assay type: ADME, organism-based; outline: as §2
[9] = Clearance in human hepatocytes by LC-MS/MS analysis; assay type: ADME, cell-based, Hepatocyte
[10] = Cmax in dog plasma at 3 mg/kg, po or 1 mg/kg, iv by LC/MS/MS analysis; assay type: ADME, organism-based, Canis lupus familiaris; set-up: dose 3 mg/kg; outline: as §2
[11] = Elimination half-life in dog plasma at 3 mg/kg, po or 1 mg/kg, iv by LC/MS/MS analysis; assay type: ADME, organism-based, Canis lupus familiaris; outline: as §1
[12] = Oral bioavailability in rat at 3 mg/kg by LC/MS/MS analysis; assay type: ADME, organism-based; settings: in vivo; outline: as §1
[13] = Drug metabolism in dog plasma assessed as metabolite formation by LC-MS/MS analysis; assay type: ADME, cell-free, Canis lupus familiaris
[14] = Volume of distribution at steady state in mouse at 3 mg/kg, po or 1 mg/kg, iv by LC/MS/MS analysis; assay type: ADME, organism-based; settings: in vivo, read-out: Vdss; outline: as §1
[15] = Half-life in dog at 3 mg/kg, po or 1 mg/kg, iv by LC/MS/MS analysis; assay type: ADME, organism-based, Canis lupus familiaris; settings: in vivo; outline: as §1
[16] = Tmax in rat at 3 mg/kg, po or 1 mg/kg, iv by LC/MS/MS analysis; assay type: ADME, organism-based; settings: in vivo; outline: as §1
[17] = Volume of distribution at steady state in rat at 3 mg/kg, po or 1 mg/kg, iv by LC/MS/MS analysis; assay type: ADME, organism-based; settings: in vivo, read-out: Vdss; outline: as §1
[18] = Tmax in mouse at 3 mg/kg, po or 1 mg/kg, iv by LC/MS/MS analysis; assay type: ADME, organism-based; settings: in vivo; outline: as §1
[19] = Oral bioavailability in dog at 3 mg/kg by LC/MS/MS analysis; assay type: ADME, organism-based, Canis lupus familiaris; settings: in vivo; outline: as §1
[20] = Tmax in dog at 3 mg/kg, po or 1 mg/kg, iv by LC/MS/MS analysis; assay type: ADME, organism-based, Canis lupus familiaris; settings: in vivo; outline: as §1
[21] = Volume of distribution at steady state in dog at 3 mg/kg, po or 1 mg/kg, iv by LC/MS/MS analysis; assay type: ADME, organism-based, Canis lupus familiaris; settings: in vivo, read-out: Vdss; outline: as §1
[22] = Cmax in rat plasma at 3 mg/kg, po or 1 mg/kg, iv by LC/MS/MS analysis; assay type: ADME, organism-based; set-up: dose 3 mg/kg; outline: as §2
[23] = Elimination half-life in mouse plasma at 3 mg/kg, po or 1 mg/kg, iv by LC/MS/MS analysis; assay type: ADME, organism-based; outline: as §1
[24] = Drug metabolism in dog hepatocytes assessed as N-dealkylation by LC-MS/MS analysis; assay type: ADME, cell-based, Canis lupus familiaris, Hepatocyte
[25] = Drug metabolism in human hepatocytes assessed as N-dealkylation by LC-MS/MS analysis; assay type: ADME, cell-based, Hepatocyte
[26] = Drug metabolism in dog hepatocytes assessed as taurine metabolite formation by LC-MS/MS analysis; assay type: ADME, cell-based, Canis lupus familiaris, Hepatocyte
[27] = Drug metabolism in human hepatocytes assessed as taurine metabolite formation by LC-MS/MS analysis; assay type: ADME, cell-based, Hepatocyte
[28] = Drug metabolism in rat hepatocytes assessed as N-dealkylation by LC-MS/MS analysis; assay type: ADME, cell-based, Hepatocyte

Row | Structure (SMILES) | EC50 (RXR alpha/PPAR gamma) | K [1] | CLH [2] | Drug metabolism [3] | inhibition (INH) [4] | half-life [5] | clearance [6] | Drug metabolism [7] | clearance [8] | CLH [9] | Cmax [10] | half-life [11] | bioavailability [12] | Drug metabolism [13] | Vd [14] | half-life [15] | Tmax [16] | Vd [17] | Tmax [18] | bioavailability [19] | also measured
1 | CC#C[C@@H](CC(=O)O)c1ccc(OCc2ccc(CN3CCC4(C=Cc5ccccc54)CC3)cc2)cc1 [LY2881835] | > 10 µM | 0.00822 min⁻¹ | 0.09 h⁻¹ | Metabolite_Detected | Not Active |  |  |  |  |  |  |  |  |  |  |  |  |  |  |  | 
2 | CC#C[C@@H](CC(=O)O)c1ccc(OCc2ccc(CN3CCCc4cccc(OC)c43)s2)cc1 | > 10 µM |  | < 0.05 h⁻¹ | Metabolite_Detected | Not Active | 5.6 h | 4.6 mL/min/kg | Metabolite_Notdetected | 3.8 mL/min/kg | 0.17 h⁻¹ | 2290 ng/mL | 4.4 h | 95% | Metabolite_Detected | 3.9 L/kg | 4.4 h | 0.6 h | 1.2 L/kg | 1 h | 55% | Tmax [20]: 0.5 h; Vd [21]: 1 L/kg; Cmax [22]: 4140 ng/mL; half-life [23]: 4.2 h
3 | CC#C[C@@H](CC(=O)O)c1ccc(OCc2ccc(CN3CCC4(C=Cc5ccccc54)CC3)s2)cc1 |  |  |  |  |  |  |  |  |  |  |  |  |  |  |  |  |  |  |  |  | Drug metabolism [24]: Metabolite_Detected; Drug metabolism [25]: Metabolite_Detected; Drug metabolism [26]: Metabolite_Detected; Drug metabolism [27]: Metabolite_Detected; Drug metabolism [28]: Metabolite_Detected
4 | CC#C[C@@H](CC(=O)O)c1ccc(OCc2ccc(CN3CCC4(CCc5ccccc54)CC3)s2)cc1 | > 10 µM |  | 0.1 h⁻¹ | Metabolite_Detected | Not Active | 2 h | 2.2 mL/min/kg | Metabolite_Notdetected | 20 mL/min/kg | 0.23 h⁻¹ | 1100 ng/mL | 3.8 h | 46% | Metabolite_Notdetected | 1.6 L/kg | 3.8 h | 0.5 h | 0.8 L/kg | 2 h | 17% | Drug metabolism [24]: Metabolite_Detected; Drug metabolism [25]: Metabolite_Detected; Drug metabolism [26]: Metabolite_Detected; Drug metabolism [27]: Metabolite_Detected; Drug metabolism [28]: Metabolite_Detected; Tmax [20]: 2 h; Vd [21]: 0.2 L/kg; Cmax [22]: 829 ng/mL; half-life [23]: 1.7 h
5 | O=C(O)CCc1ccc(OCc2ccc(CN3CCC4(C=Cc5ccccc54)CC3)cc2)cc1F |  | 0.0866 min⁻¹ |  |  |  |  |  |  |  |  |  |  |  |  |  |  |  |  |  |  | 
